According to ChEMBL document CHEMBL1149785, “Synthesis and biological evaluation of helicid analogues as novel acetylcholinesterase inhibitors” (Eur J Med Chem, 2008):
Activity calls are given as the source filed them. No cut-off for these calls is given here.

Columns and labels:
[1] = target: Cholinesterase (Equus caballus) (UniProt P81908); test: Inhibition of horse serum BuChE upto 500 uM by Ellman's method
In short: (§1)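 Modified Ellman assay with acetylthiocholine (AChE) or butyrylthiocholine (BuChE) as substrate, from 0.075 M stock solutions, and DTNB from a 0.01 M stock, in phosphate buffer. Enzyme, DTNB and test compound were pre-incubated for 15 min at 37 °C, then substrate was added. Absorbance was read at 412 nm for 1 min. Five concentrations, normally 10^-4 to 10^-9 M, each in triplicate.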

[2] = target: Acetylcholinesterase (Electrophorus electricus, UniProt O42275); test: Inhibition of Electrophorus electricus AChE by Ellman's method
[3] = target: Acetylcholinesterase (Electrophorus electricus) (UniProt O42275); test: Inhibition of Electrophorus electricus AChE upto 500 uM by Ellman's method; in short: as §1
[4] = target: Cholinesterase (Equus caballus, UniProt P81908); test: Inhibition of horse serum BuChE by Ellman's method
[5] = target: 4-aminobutyrate aminotransferase, mitochondrial (Homo sapiens, UniProt P80404); test: Inhibition of GABA transaminase
4-aminobutyrate aminotransferase, mitochondrial, sequence (P80404 whole entry): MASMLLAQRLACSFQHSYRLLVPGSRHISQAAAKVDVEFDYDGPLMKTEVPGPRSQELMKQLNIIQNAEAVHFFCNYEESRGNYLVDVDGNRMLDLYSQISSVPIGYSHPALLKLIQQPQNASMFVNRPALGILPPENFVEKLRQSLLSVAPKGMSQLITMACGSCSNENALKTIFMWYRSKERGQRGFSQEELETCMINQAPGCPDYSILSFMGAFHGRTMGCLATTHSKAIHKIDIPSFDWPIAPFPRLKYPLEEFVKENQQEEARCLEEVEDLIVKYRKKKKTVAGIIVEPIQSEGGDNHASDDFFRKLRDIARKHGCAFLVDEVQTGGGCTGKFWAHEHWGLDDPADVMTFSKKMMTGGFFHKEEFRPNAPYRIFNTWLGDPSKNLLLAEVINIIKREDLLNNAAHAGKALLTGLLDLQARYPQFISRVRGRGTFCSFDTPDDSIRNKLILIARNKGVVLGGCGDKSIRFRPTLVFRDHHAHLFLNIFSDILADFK

Acetylcholinesterase, sequence (O42275 whole entry): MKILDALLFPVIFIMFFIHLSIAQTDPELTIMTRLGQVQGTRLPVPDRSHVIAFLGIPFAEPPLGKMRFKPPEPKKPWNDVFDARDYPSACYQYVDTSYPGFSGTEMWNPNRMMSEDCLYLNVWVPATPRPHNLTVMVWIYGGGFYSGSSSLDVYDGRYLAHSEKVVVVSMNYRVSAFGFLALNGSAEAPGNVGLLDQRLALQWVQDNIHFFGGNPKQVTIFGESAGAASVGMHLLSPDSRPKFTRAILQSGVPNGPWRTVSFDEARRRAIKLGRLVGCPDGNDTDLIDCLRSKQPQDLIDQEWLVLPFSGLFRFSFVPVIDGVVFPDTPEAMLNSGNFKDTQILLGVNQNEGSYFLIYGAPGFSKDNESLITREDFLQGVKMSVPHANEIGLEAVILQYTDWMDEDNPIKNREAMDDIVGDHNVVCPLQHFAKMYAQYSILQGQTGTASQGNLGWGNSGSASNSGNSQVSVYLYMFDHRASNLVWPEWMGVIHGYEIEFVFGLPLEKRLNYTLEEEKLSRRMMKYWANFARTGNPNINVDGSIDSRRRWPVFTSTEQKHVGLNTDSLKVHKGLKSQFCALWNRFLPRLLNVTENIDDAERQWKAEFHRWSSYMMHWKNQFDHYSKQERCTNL
Acetylcholinesterase (Electrophorus electricus), sequence (O42275 24-633 limits assumed): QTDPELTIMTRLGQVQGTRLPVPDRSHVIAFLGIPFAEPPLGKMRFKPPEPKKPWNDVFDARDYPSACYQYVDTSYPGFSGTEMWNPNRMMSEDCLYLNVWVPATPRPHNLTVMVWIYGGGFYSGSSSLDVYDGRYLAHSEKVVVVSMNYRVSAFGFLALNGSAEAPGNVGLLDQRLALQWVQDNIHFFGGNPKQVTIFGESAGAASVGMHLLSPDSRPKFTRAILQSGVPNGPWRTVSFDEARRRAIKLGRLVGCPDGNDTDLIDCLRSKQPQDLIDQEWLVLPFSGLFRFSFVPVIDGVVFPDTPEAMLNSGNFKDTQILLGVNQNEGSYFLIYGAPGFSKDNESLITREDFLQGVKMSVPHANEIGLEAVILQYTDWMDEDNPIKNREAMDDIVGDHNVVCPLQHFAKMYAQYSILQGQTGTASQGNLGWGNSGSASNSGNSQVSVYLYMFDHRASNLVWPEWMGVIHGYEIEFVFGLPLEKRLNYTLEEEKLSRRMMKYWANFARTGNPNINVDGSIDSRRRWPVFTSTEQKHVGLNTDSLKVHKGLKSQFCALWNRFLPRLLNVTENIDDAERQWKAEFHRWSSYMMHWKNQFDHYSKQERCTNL
Cholinesterase (Equus caballus), sequence (P81908 whole entry): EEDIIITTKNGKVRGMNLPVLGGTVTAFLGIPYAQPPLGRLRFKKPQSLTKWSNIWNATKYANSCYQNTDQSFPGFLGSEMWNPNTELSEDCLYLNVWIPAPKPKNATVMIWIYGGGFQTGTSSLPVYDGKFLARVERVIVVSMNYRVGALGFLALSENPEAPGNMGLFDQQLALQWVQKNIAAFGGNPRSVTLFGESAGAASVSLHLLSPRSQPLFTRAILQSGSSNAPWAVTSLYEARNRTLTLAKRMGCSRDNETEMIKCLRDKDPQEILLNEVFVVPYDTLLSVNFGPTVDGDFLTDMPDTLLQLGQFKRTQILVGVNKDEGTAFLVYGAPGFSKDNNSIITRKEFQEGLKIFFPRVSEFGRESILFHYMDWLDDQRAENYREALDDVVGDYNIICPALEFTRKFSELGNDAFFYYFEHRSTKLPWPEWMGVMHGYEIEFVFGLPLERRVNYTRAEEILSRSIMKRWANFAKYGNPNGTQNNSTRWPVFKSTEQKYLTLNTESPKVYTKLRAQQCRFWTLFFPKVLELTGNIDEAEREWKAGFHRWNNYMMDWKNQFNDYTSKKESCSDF
Cholinesterase, sequence (P81908 whole entry): as above

Compound | Activity [1] | IC50 [2] [µM] | also measured
NC(=O)N/N=C/c1ccc(O[C@@H]2O[C@H](CO)[C@@H](O)[C@H](O)[C@H]2O)cc1 | inactive | 121 | 
CC(=O)OC[C@H]1O[C@@H](O[C@H]2[C@H](OC(C)=O)[C@@H](OC(C)=O)[C@H](Oc3ccc(C=O)cc3)O[C@@H]2COC(C)=O)[C@H](OC(C)=O)[C@@H](OC(C)=O)[C@H]1OC(C)=O | inactive |  | Activity [3]: inactive
CC(=O)OC[C@H]1O[C@@H](Oc2ccc(C=O)cc2)[C@H](OC(C)=O)[C@H](OC(C)=O)[C@@H]1OC(C)=O | inactive |  | Activity [3]: inactive
CC(=O)OC[C@H]1O[C@@H](Oc2ccc(/C=N/NC(N)=O)cc2)[C@H](OC(C)=O)[C@@H](OC(C)=O)[C@@H]1OC(C)=O | inactive | 143 | 
NC(=S)N/N=C/c1ccc(O[C@@H]2O[C@H](CO)[C@@H](O)[C@H](O)[C@H]2O)cc1 | inactive | 22.9 | 
O=Cc1ccc(O[C@@H]2OC[C@@H](OC(=O)c3ccccc3)[C@@H](OC(=O)c3ccccc3)[C@H]2OC(=O)c2ccccc2)cc1 |  | 14 | IC50 [4]: 64.3 µM
O=Cc1ccc(O[C@@H]2OC[C@@H](OC(=O)c3ccccc3)[C@H](OC(=O)c3ccccc3)[C@H]2OC(=O)c2ccccc2)cc1 | inactive | 35 | 
OC[C@H]1O[C@@H](Oc2ccc(/C=N/O)cc2)[C@H](O)[C@@H](O)[C@@H]1O | inactive |  | 
O=Cc1ccc(O[C@@H]2O[C@H](CO)[C@@H](O)[C@@H](O)[C@H]2O)cc1 | inactive |  | Activity [3]: inactive
CC(=O)OC[C@H]1O[C@@H](Oc2ccc(C=O)cc2)[C@H](OC(C)=O)[C@@H](OC(C)=O)[C@@H]1OC(C)=O | inactive | 1.5 | 
CC(=O)OC[C@H]1O[C@@H](Oc2ccc(/C=N/O)cc2)[C@H](OC(C)=O)[C@@H](OC(C)=O)[C@@H]1OC(C)=O | inactive |  | 
CO/N=C\c1ccc(O[C@@H]2O[C@H](CO)[C@@H](O)[C@H](O)[C@H]2O)cc1 | inactive | 0.49 | Ki [2]: 0.13 µM
CC(=O)OC[C@H]1O[C@@H](Oc2ccc(/C=N/NC(N)=S)cc2)[C@H](OC(C)=O)[C@@H](OC(C)=O)[C@@H]1OC(C)=O | inactive | 21.5 | 
NC(=O)N/N=C/c1ccc(O[C@@H]2OC[C@@H](OC(=O)c3ccccc3)[C@@H](OC(=O)c3ccccc3)[C@H]2OC(=O)c2ccccc2)cc1 |  | 7.07 | IC50 [4]: 48.7 µM
O=Cc1ccc(O[C@@H]2OC[C@@H](O)[C@@H](O)[C@H]2O)cc1 | inactive | 0.2 | Ki [2]: 0.51 µM
CC(=O)OC[C@H]1O[C@@H](Oc2ccc(C=O)cc2)[C@H](OC(C)=O)[C@@H](OC(C)=O)[C@H]1OC(C)=O | inactive | 45.4 | 
CO/N=C\c1ccc(O[C@@H]2O[C@H](COC(C)=O)[C@@H](OC(C)=O)[C@H](OC(C)=O)[C@H]2OC(C)=O)cc1 | inactive | 15.1 | 
O=Cc1ccc(O[C@@H]2O[C@H](CO)[C@@H](O)[C@H](O)[C@H]2O)cc1 | inactive | 0.45 | Ki [2]: 0.73 µM
NC(=S)N/N=C/c1ccc(O[C@@H]2OC[C@@H](OC(=O)c3ccccc3)[C@@H](OC(=O)c3ccccc3)[C@H]2OC(=O)c2ccccc2)cc1 |  | 46.4 | IC50 [4]: 71.8 µM
CO/N=C\c1ccc(O[C@@H]2OC[C@@H](OC(=O)c3ccccc3)[C@@H](OC(=O)c3ccccc3)[C@H]2OC(=O)c2ccccc2)cc1 |  | 3.08 | IC50 [4]: 45.8 µM
O=Cc1ccc(O)cc1 [4-HYDROXYBENZALDEHYDE] |  |  | IC50 [5]: 33.6 µM
